# Results taken from the M2OR odorant receptor database.
# Columns and labels:
# Details in all cases: stereoisomer not certain
# [1] = biological target: T1, UniProt A2ATE5
# T1 sequence (whole entry): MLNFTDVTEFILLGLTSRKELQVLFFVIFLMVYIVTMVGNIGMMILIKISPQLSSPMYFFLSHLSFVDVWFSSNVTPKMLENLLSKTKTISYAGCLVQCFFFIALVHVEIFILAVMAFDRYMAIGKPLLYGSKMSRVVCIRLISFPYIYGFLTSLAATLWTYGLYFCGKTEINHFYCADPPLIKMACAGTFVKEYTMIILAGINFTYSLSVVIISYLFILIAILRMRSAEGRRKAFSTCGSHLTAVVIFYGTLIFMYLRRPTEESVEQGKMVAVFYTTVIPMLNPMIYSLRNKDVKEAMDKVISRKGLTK
# Method in brief: (§1)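 Each receptor–molecule pair is labelled responsive or non-responsive (inactive) according to whether the original authors judged the measured signal statistically different from baseline. The data were taken from the main text and supplementary material of published papers and checked for typos and inconsistencies. Assay methods differed by source, with transient luciferase assays in mammalian cell lines being common.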
# [2] = biological target: T2, UniProt A2AVB0
# T2 sequence (whole entry): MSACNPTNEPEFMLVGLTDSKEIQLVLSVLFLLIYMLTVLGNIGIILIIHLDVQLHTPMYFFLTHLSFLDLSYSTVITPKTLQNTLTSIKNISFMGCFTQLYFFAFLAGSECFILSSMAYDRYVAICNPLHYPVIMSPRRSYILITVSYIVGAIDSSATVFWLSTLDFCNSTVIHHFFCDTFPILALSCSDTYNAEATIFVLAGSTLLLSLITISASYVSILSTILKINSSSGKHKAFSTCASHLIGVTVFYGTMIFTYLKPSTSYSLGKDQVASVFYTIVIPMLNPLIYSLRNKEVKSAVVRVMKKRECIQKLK
# Method in brief: as §1
# [3] = biological target: T3, UniProt E9PVX1
# T3 sequence (whole entry): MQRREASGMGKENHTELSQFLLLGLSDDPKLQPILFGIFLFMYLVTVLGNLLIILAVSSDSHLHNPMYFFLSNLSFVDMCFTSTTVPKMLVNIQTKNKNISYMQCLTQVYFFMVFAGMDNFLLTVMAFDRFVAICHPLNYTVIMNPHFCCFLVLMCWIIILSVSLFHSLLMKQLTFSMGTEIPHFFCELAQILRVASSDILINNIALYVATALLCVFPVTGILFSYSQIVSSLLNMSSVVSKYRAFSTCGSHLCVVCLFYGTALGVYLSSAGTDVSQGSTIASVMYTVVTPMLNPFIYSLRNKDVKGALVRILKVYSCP
# Method in brief: as §1
# [4] = biological target: T4, UniProt E9PXN3
# T4 sequence (whole entry): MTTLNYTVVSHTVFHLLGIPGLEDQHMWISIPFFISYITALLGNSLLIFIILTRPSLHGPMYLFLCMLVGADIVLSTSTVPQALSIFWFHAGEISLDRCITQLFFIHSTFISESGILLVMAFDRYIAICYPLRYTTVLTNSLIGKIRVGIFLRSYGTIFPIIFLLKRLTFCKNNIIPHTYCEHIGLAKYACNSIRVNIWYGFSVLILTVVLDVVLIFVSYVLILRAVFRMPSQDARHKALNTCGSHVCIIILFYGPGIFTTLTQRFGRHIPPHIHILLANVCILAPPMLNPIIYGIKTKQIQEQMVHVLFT
# Method in brief: as §1
# [5] = biological target: T5, UniProt E9PZ66
# T5 sequence (whole entry): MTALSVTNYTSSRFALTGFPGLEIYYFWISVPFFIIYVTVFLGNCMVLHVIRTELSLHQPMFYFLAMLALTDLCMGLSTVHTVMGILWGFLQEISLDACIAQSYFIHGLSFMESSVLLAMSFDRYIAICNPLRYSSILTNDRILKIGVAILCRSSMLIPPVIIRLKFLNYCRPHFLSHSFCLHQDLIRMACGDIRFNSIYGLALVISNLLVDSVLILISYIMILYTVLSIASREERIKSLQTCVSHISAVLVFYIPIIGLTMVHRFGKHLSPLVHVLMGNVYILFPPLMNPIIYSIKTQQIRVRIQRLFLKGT
# Method in brief: as §1
# [6] = biological target: T6, UniProt E9Q4X7
# T6 sequence (whole entry): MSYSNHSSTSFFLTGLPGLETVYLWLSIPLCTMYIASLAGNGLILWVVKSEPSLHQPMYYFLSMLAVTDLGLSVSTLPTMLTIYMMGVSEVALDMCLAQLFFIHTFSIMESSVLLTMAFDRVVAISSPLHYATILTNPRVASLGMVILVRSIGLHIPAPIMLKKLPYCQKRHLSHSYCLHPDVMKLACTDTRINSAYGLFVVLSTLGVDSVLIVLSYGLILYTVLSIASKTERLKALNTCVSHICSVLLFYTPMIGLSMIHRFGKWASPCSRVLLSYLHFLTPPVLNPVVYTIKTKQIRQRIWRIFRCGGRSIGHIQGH
# Method in brief: as §1
# [7] = biological target: T7, UniProt E9Q546
# T7 sequence (whole entry): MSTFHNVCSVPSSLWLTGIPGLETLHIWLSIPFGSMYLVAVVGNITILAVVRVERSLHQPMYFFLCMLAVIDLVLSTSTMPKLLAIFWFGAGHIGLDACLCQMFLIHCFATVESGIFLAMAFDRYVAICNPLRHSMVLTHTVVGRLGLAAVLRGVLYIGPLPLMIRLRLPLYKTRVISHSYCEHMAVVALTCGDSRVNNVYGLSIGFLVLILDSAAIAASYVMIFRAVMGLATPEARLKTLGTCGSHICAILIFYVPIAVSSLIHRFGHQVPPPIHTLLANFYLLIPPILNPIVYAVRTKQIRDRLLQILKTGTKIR
# Method in brief: as §1
# [8] = biological target: T8, UniProt E9Q6Z7
# T8 sequence (whole entry): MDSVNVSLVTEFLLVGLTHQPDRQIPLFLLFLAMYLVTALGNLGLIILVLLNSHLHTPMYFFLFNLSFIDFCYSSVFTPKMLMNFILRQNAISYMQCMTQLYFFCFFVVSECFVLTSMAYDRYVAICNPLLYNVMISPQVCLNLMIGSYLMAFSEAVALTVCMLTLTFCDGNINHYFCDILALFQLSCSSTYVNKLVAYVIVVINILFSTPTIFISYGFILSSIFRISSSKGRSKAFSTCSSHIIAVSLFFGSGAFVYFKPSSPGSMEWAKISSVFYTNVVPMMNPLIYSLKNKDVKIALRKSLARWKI
# Method in brief: as §1
# [9] = biological target: T9, UniProt E1BM68
# T9 sequence (whole entry): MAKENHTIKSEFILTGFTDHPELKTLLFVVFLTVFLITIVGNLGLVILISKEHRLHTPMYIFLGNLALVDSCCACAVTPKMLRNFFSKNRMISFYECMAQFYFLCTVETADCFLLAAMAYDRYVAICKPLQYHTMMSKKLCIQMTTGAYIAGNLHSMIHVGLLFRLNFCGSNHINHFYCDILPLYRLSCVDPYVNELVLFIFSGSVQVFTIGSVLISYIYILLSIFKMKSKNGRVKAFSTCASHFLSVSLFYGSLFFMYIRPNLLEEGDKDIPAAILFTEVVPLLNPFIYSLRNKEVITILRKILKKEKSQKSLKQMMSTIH
# Method in brief: as §1
# [10] = biological target: T10, UniProt E9QAT7
# T10 sequence (whole entry): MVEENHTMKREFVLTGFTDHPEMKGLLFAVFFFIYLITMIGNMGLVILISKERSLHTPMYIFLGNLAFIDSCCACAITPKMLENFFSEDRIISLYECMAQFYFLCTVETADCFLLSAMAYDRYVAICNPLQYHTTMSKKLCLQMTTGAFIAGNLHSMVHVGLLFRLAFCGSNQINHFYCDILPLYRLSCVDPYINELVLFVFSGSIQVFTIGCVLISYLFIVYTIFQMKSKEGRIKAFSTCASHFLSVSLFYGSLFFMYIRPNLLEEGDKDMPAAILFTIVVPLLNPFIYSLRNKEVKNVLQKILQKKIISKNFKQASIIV
# Method in brief: as §1
# [11] = biological target: T11, UniProt A2AVB5
# T11 sequence (whole entry): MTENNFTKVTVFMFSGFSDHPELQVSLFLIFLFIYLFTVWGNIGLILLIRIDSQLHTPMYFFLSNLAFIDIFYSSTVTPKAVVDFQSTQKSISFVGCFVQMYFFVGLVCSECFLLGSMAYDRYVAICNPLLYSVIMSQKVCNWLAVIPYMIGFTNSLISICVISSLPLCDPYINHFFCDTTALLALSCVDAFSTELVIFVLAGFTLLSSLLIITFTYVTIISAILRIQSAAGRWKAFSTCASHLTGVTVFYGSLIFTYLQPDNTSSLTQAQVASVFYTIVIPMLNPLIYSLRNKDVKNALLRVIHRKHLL
# Method in brief: as §1
# [12] = biological target: T12, UniProt B2RVX8
# T12 sequence (whole entry): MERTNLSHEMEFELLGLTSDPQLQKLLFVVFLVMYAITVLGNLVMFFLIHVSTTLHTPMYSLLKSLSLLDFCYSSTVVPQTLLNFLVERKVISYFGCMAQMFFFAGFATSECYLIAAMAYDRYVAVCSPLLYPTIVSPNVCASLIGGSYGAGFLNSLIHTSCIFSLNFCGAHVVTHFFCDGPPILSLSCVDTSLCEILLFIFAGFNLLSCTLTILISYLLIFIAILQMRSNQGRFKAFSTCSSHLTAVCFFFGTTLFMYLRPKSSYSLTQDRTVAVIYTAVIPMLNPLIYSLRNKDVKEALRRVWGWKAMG
# Method in brief: as §1
# [13] = biological target: T13, UniProt K7N609
# T13 sequence (whole entry): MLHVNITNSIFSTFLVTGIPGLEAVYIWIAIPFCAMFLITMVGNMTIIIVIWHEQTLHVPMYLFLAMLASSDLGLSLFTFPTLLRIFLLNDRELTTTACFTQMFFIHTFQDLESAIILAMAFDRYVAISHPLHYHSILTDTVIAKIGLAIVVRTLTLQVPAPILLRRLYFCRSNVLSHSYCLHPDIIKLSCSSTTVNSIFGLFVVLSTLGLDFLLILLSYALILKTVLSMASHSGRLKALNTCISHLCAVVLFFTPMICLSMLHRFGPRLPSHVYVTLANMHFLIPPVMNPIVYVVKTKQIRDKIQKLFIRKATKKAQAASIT
# Method in brief: as §1
# 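Further: active if original authors judged signal statistically different from baseline.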
SMILES,odorant receptor agonist call [1],odorant receptor agonist call [2],odorant receptor agonist call [3],odorant receptor agonist call [4],odorant receptor agonist call [5],odorant receptor agonist call [6],odorant receptor agonist call [7],odorant receptor agonist call [8],odorant receptor agonist call [9],odorant receptor agonist call [10],odorant receptor agonist call [11],odorant receptor agonist call [12],odorant receptor agonist call [13]
CCCCCCCCCCCO,inactive,inactive,inactive,inactive,inactive,inactive,inactive,inactive,–,–,–,–,–
COc1cnccn1,inactive,inactive,inactive,–,inactive,inactive,inactive,inactive,active,inactive,–,–,–
C=C(C)C1CCC(C)C(O)C1 (configuration not stated),inactive,inactive,inactive,–,inactive,inactive,inactive,inactive,–,–,–,–,–
Cc1ccc2c(c1)OCC(=O)CO2,inactive,inactive,inactive,–,inactive,inactive,inactive,inactive,–,–,–,–,–
CCC(C)c1nccnc1OC (configuration not stated),inactive,inactive,inactive,–,inactive,inactive,inactive,inactive,active,inactive,–,–,–
O=C(OCc1ccccc1)c1ccccc1O,inactive,inactive,inactive,–,inactive,inactive,inactive,inactive,–,–,–,–,–
COc1nccnc1C,inactive,inactive,inactive,–,inactive,inactive,inactive,inactive,–,–,–,–,–
CCc1occc(=O)c1O,active,inactive,inactive,–,inactive,inactive,inactive,inactive,–,–,–,–,–
CC=C(C)C=O,inactive,inactive,inactive,–,inactive,inactive,inactive,inactive,–,–,–,–,–
COc1nccnc1C(C)C,inactive,inactive,inactive,–,inactive,inactive,inactive,inactive,active,inactive,–,–,–
CC(C)=CCCC(C)=CCO,inactive,inactive,inactive,–,inactive,inactive,inactive,inactive,–,–,inactive,inactive,inactive
O=C(O)CCCCCBr,inactive,inactive,inactive,inactive,inactive,inactive,inactive,inactive,–,–,–,–,–
CCC=CCCCCC=O,inactive,inactive,inactive,–,inactive,inactive,inactive,inactive,–,–,–,–,–
CCCCCCCOC(=O)C(C)C,inactive,inactive,inactive,–,inactive,inactive,inactive,inactive,–,–,–,–,–
CC(=O)C1(C)CC2=C(CCCC2(C)C)CC1C (configuration not stated),inactive,inactive,inactive,–,inactive,inactive,inactive,inactive,–,–,–,–,–
CCCCCCCCOC=O,inactive,inactive,inactive,–,inactive,inactive,inactive,inactive,–,–,–,–,–
CCN(CC)CC,inactive,inactive,inactive,–,inactive,inactive,inactive,inactive,–,–,–,–,–

SMILES,odorant receptor agonist call [1],odorant receptor agonist call [2],odorant receptor agonist call [3],odorant receptor agonist call [4],odorant receptor agonist call [5],odorant receptor agonist call [6],odorant receptor agonist call [7],odorant receptor agonist call [8],odorant receptor agonist call [9],odorant receptor agonist call [10],odorant receptor agonist call [11],odorant receptor agonist call [12],odorant receptor agonist call [13]
CCCO,inactive,inactive,inactive,–,inactive,inactive,inactive,inactive,–,–,–,–,–
CCCCCCCCCCOC(C)=O,inactive,inactive,inactive,–,inactive,inactive,inactive,inactive,–,–,–,–,–
C1CCOC1,inactive,inactive,inactive,–,inactive,inactive,inactive,inactive,–,–,–,–,–
CCCCCCC(=O)OCCCC,inactive,inactive,inactive,–,inactive,inactive,inactive,inactive,–,–,–,–,–
c1ccc2ncccc2c1,inactive,inactive,inactive,–,inactive,inactive,inactive,inactive,–,–,–,–,–
C=CC(=C)CCC=C(C)CCC=C(C)C,inactive,inactive,inactive,–,inactive,inactive,inactive,inactive,–,–,–,–,–
C=C(C)C1CCC2(C)OC2C1 (configuration not stated),inactive,inactive,inactive,–,inactive,inactive,inactive,inactive,–,–,–,–,–
CCCCCCC(C=O)=Cc1ccccc1,inactive,inactive,inactive,–,inactive,inactive,inactive,inactive,–,–,–,–,–
CCCCCC=CCCC=O,inactive,inactive,inactive,–,inactive,active,inactive,inactive,–,–,–,–,–
CCc1ccc(O)cc1,inactive,inactive,inactive,–,inactive,inactive,inactive,inactive,–,–,–,–,–
CSSCc1ccco1,inactive,inactive,inactive,–,inactive,inactive,inactive,inactive,–,–,–,–,–
CC1(C)CC(=O)CC(=O)C1,inactive,inactive,inactive,–,inactive,inactive,inactive,inactive,–,–,–,–,–
CCSCC,inactive,inactive,inactive,–,inactive,inactive,inactive,inactive,–,–,–,–,–
Cc1ccccc1OC(=O)C(C)C,inactive,inactive,inactive,–,inactive,inactive,inactive,inactive,–,–,–,–,–
CCCCCOC(=O)CCC,inactive,inactive,inactive,–,inactive,inactive,inactive,inactive,–,–,–,–,–
OCCCCCCCCCO,inactive,inactive,inactive,–,inactive,inactive,inactive,inactive,–,–,–,–,–
